Source: ChEMBL document CHEMBL1128333, “Derivatives of cis-2-amino-8-hydroxy-1-methyltetralin: mixed 5-HT1A-receptor agonists and dopamine D2-receptor antagonists” (J Med Chem, 1995)

Experiments:
[1] = species: Rattus norvegicus; experiment: DOPAC (3,4-dihydroxyphenylacetic acid) content of rat striatum reflecting DA metabolism and turnover; format: functional; set-up: concentration or dose not given beside the values
Method in brief: (§1)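 Male Sprague–Dawley rats (260–310 g) received compound sc in 0.9% NaCl; saline controls. Rats were decapitated 35–45 min post-injection, and hippocampus and striatum were dissected and frozen. Tissue was homogenized in 0.1 M perchloric acid with α-methyl-5-hydroxytryptophan as internal standard, centrifuged and filtered, then analysed by HPLC-EC at 0.85 V (mobile phase pH 2.69, 35 °C). Values are percent of control, mean ± SEM.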

[2] = target: T1, 5-hydroxytryptamine receptor 1A (Rattus norvegicus, UniProt P19327); experiment: Binding affinity for 5-hydroxytryptamine 1A receptor in rat brain tissue using [3H]8-OH-DPAT as radioligand; format: tissue-based
T1 sequence (P19327 whole entry): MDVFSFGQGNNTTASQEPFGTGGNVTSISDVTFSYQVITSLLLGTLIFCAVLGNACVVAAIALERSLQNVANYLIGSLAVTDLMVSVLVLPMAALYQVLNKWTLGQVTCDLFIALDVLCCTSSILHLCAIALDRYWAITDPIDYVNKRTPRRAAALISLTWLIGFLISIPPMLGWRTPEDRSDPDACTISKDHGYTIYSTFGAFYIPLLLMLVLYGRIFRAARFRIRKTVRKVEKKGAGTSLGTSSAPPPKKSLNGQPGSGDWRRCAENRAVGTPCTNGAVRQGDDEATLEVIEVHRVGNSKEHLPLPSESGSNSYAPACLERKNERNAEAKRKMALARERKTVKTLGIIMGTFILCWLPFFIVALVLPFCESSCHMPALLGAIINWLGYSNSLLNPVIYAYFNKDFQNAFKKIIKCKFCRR
Method in brief: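 Membranes from male Sprague–Dawley rat cortex plus hippocampus, homogenized in 50 mM Tris-HCl with 4.0 mM CaCl2 and 5.7 mM ascorbic acid, pH 7.5, and preincubated 10 min at 37 °C with 10 μM pargyline. Assay used 5 mg/mL tissue and 2 nM [3H]-8-OH-DPAT, 10 min at 37 °C. Nonspecific binding was defined with 10 μM 5-HT. Bound ligand was separated on GF/B filters and counted; data were fitted by nonlinear regression.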

[3] = species: Rattus norvegicus; experiment: DA (dopamine) content of rat striatum reflecting DA metabolism and turnover; format: functional; method in brief: as §1
[4] = test system: Rattus norvegicus; experiment: Change in body temperature in rats after subcutaneous administration; format: functional
Method in brief: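 Rectal temperature was taken with an electrical thermometer, probe inserted 3.5 cm, before and 30 min after sc injection in 0.9% NaCl. Values are the change from the preinjection reading, analysed by Tukey HSD versus saline-treated rats. Male Sprague–Dawley rats, 260–310 g.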

[5] = test system: Rattus norvegicus; experiment: Cage leaving response was studied in rats after subcutaneous administration of 32 uM/Kg of compound; 3/4; format: functional
[6] = species: Rattus norvegicus; experiment: HVA (Homovanillic acid)content of rat striatum reflecting DA metabolism and turnover; format: functional; set-up: concentration or dose not given beside the values
[7] = species: Rattus norvegicus; experiment: 5-HT content of rat hippocampus reflecting 5-HT metabolism and turnover; format: functional; set-up: concentration or dose not given beside the values; method in brief: as §1
[8] = test system: Rattus norvegicus; experiment: Flat body posture behavior was studied in rats after subcutaneous administration of 32 uM/Kg of compound; 0/4; format: functional
Method in brief: (§2)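 Test compounds were given at 32 μmol/kg and the reference 5-HT1A agonist at 1 μmol/kg. Flat body posture, forepaw treading and hind limb abduction were each scored as absent or present. Values are animals showing the behavior out of animals tested, analysed by Fisher's exact test. Male Sprague–Dawley rats, 260–310 g.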

[9] = species: Rattus norvegicus; experiment: Ratio of serotonin turnover (5HIAA to 5-HT) in rat brain hippocampus compared to control; format: functional; method in brief: as §1
[10] = species: Rattus norvegicus; experiment: Ratio of turnover (DOPAC to DA) in rat brain striatum compared to control.; format: functional; method in brief: as §1
[11] = test system: Rattus norvegicus; experiment: Forepaw treading (FPT) behavior was studied in rats after subcutaneous administration of 32 uM/Kg of compound; 0/4; format: functional; method in brief: as §2
[12] = species: Rattus norvegicus; experiment: 5-HIAA (5-Hydroxyindoleacetic acid) content of rat hippocampus reflecting 5-HT metabolism and turnover; format: functional; set-up: concentration or dose not given beside the values; method in brief: as §1
[13] = test system: Rattus norvegicus; experiment: Flat body posture behavior was studied in rats after subcutaneous administration of 32 uM/Kg of compound; 5/5; format: functional
[14] = test system: Rattus norvegicus; experiment: Cage leaving response was studied in rats after subcutaneous administration of 32 uM/Kg of compound; 0/5; format: functional
[15] = test system: Rattus norvegicus; experiment: Forepaw treading (FPT) behavior was studied in rats after subcutaneous administration of 32 uM/Kg of compound; 5/5; format: functional
[16] = test system: Rattus norvegicus; experiment: Cage leaving response was studied in rats after subcutaneous administration of 32 uM/Kg of compound; 3/5; format: functional
[17] = test system: Rattus norvegicus; experiment: Flat body posture behavior was studied in rats after subcutaneous administration of 32 uM/Kg of compound; 0/5; format: functional
[18] = test system: Rattus norvegicus; experiment: Forepaw treading (FPT) behavior was studied in rats after subcutaneous administration of 32 uM/Kg of compound; 0/5; format: functional
[19] = test system: Rattus norvegicus; experiment: Cage leaving response was studied in rats after subcutaneous administration of 32 uM/Kg of compound; 2/4; format: functional
[20] = test system: Rattus norvegicus; experiment: Flat body posture behavior was studied in rats after subcutaneous administration of 32 uM/Kg of compound; 4/4; format: functional; method in brief: as §2
[21] = test system: Rattus norvegicus; experiment: Forepaw treading (FPT) behavior was studied in rats after subcutaneous administration of 32 uM/Kg of compound; 4/4; format: functional; method in brief: as §2
[22] = target: D(2) dopamine receptor (Homo sapiens, UniProt P14416); experiment: In vitro binding affinity towards human Dopamine receptor D2A was determined in mouse fibroblast LtK cells using [3H]raclopride; format: cell-based
Method in brief: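 Membranes from Ltk− mouse fibroblasts stably expressing human D2A receptors, at 80–100 pM receptor. Buffer was 50 mM Tris-HCl, 120 mM NaCl, 5 mM KCl, 1.5 mM CaCl2, 4 mM MgCl2, 1 mM EDTA, pH 7.4. Incubation with [3H]raclopride was 60 min at 22 °C, in duplicate, with 1 μM (+)-butaclamol for nonspecific binding. Bound ligand was separated on GF/B filters; data were fitted by nonlinear regression.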

[23] = test system: Rattus norvegicus; experiment: Cage leaving response was studied in rats after subcutaneous administration of 32 uM/Kg of compound; 0/4; format: functional

Sequence of D(2) dopamine receptor (P14416 whole entry): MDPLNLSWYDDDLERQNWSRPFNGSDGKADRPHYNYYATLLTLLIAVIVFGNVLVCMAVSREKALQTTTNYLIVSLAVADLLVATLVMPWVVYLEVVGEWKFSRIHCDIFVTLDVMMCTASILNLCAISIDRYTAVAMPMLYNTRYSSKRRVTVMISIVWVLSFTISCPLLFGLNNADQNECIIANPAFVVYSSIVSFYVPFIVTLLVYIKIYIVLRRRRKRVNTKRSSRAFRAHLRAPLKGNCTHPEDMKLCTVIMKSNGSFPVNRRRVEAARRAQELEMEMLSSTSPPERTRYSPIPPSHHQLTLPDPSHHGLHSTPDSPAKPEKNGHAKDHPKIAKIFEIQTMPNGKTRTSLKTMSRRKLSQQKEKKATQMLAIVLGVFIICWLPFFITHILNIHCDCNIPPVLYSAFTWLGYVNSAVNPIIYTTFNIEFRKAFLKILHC

CCCN(CCC)[C@H]1CCc2cccc(-c3ccco3)c2[C@H]1C
Control [1]: 102% | Ki [2]: 44 nM | Control [3]: 103% | Change of body temperature [4]: 0.1 °C | Cage leaving [5]: 3 | Control [6]: 109% | Control [7]: 108% | FBP [8]: 0 | Ratio [9]: 107 | Ratio [10]: 98 | FPT [11]: 0 | Control [12]: 121%

CCCN(CCC)[C@@H]1CCc2cccc(-c3ccco3)c2[C@@H]1C
Control [1]: 116% | Ki [2]: > 1000 nM | Control [3]: 91% | Change of body temperature [4]: 0.1 °C | Cage leaving [5]: 3 | Control [6]: 107% | Control [7]: 110% | FBP [8]: 0 | Ratio [9]: 101 | Ratio [10]: 128 | FPT [11]: 0 | Control [12]: 111%

CCCN(CCC)[C@@H]1CCc2cccc(C(=O)NC(C)C)c2[C@@H]1C
Control [1]: 74% | FBP [13]: 5 | Ki [2]: 38 nM | Control [3]: 99% | Change of body temperature [4]: -2.5 °C | Cage leaving [14]: 0 | Control [6]: 94% | Control [7]: 123% | FPT [15]: 5 | Ratio [9]: 54 | Ratio [10]: 76 | Control [12]: 66%

CCCN(CCC)[C@H]1CCc2ccccc2[C@H]1C
Control [1]: 92% | Ki [2]: > 1000 nM | Control [3]: 113% | Change of body temperature [4]: 0.1 °C | Cage leaving [16]: 3 | FBP [17]: 0 | Control [6]: 111% | FPT [18]: 0 | Control [7]: 107% | Ratio [9]: 104 | Ratio [10]: 81 | Control [12]: 112%

CCCN(C(C)C)[C@@H]1CCc2cccc(OC)c2[C@@H]1C
Control [1]: 102% | Ki [2]: 116 nM | Control [3]: 99% | Change of body temperature [4]: 0.1 °C | Cage leaving [19]: 2 | Control [6]: 105% | Control [7]: 86% | FBP [8]: 0 | Ratio [9]: 116 | Ratio [10]: 102 | FPT [11]: 0 | Control [12]: 104%

CCCN(CCC)[C@@H]1CCc2cccc(O)c2[C@@H]1C
Control [1]: 225% | Control [3]: 83% | Change of body temperature [4]: -0.2 °C | FBP [20]: 4 | Control [6]: 196% | Control [7]: 121% | FPT [21]: 4 | Ki [22]: 30 nM | Cage leaving [23]: 0 | Ratio [9]: 72 | Ratio [10]: 275 | Control [12]: 88%

CCCN(CCC)[C@H]1CCc2cccc(OS(=O)(=O)C(F)(F)F)c2[C@H]1C
Control [1]: 107% | Ki [2]: 236 nM | Control [3]: 107% | Change of body temperature [4]: 0.1 °C | Cage leaving [16]: 3 | FBP [17]: 0 | Control [6]: 99% | FPT [18]: 0 | Control [7]: 97% | Ratio [9]: 80 | Ratio [10]: 99 | Control [12]: 91%

CCCN(CCC)[C@@H]1CCc2cccc(C(=O)OC)c2[C@@H]1C
Control [1]: 167% | FBP [13]: 5 | Control [3]: 112% | Change of body temperature [4]: -2.7 °C | Cage leaving [14]: 0 | Control [6]: 194% | Control [7]: 122% | FPT [15]: 5 | Ki [22]: 58.8 nM | Ratio [9]: 64 | Ratio [10]: 152 | Control [12]: 78%

CCCN(CCC)[C@H]1CCc2cccc(C(C)=O)c2[C@H]1C
Control [1]: 130% | Ki [2]: 138 nM | Control [3]: 95% | Change of body temperature [4]: 0.1 °C | Cage leaving [5]: 3 | Control [6]: 93% | Control [7]: 99% | FBP [8]: 0 | Ratio [9]: 93 | Ratio [10]: 110 | FPT [11]: 0 | Control [12]: 93%

CCCN(CCC)[C@H]1CCc2cccc(O)c2[C@H]1C
Control [1]: 118% | Control [3]: 107% | Change of body temperature [4]: -0.3 °C | Cage leaving [19]: 2 | Control [6]: 96% | Control [7]: 109% | FBP [8]: 0 | Ratio [9]: 95 | Ratio [10]: 112 | FPT [11]: 0 | Control [12]: 104%

CCCN(CCC)[C@@H]1CCc2cccc(C(C)=O)c2[C@@H]1C
Control [1]: 192% | FBP [13]: 5 | Ki [2]: 0.56 nM | Control [3]: 95% | Change of body temperature [4]: -1.7 °C | Cage leaving [14]: 0 | Control [6]: 203% | Control [7]: 99% | FPT [15]: 5 | Ki [22]: 40 nM | Ratio [9]: 97 | Ratio [10]: 200 | Control [12]: 96%

CCCN(C(C)C)[C@H]1CCc2cccc(OC)c2[C@H]1C
Control [1]: 96% | Ki [2]: 1420 nM | Control [3]: 103% | Change of body temperature [4]: 0 °C | Cage leaving [19]: 2 | Control [6]: 90% | Control [7]: 87% | FBP [8]: 0 | Ratio [9]: 124 | Ratio [10]: 94 | FPT [11]: 0 | Control [12]: 110%
